# High-throughput results from PubChem.
# KCNK9 inh = human KCNK9 channel inhibition; Q9NPC2; HEK293 KCNK9, FluxOR thallium flux fluorescence; stronger effect = lower value; B-score at 10 µM; 310,000 tested, 1.2% active; AID 488922;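 active means ratio B-score over 3 SD below the library mean, with starting fluorescence within 5 SD of its mean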;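 further: negative B-score means less thallium flux so channel inhibition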
# KCNQ1 inh = blocks the human KCNQ1 potassium channel | CHO-K1 KCNQ1, FluxOR thallium flux fluorescence; stronger effect = higher value | B-score at 10 µM | 310,000 tested, 1.3% active | AID 2642 | P51787;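 active means compounds whose thallium flux B-score, printed positive for inhibition, exceeds three library SD while starting fluorescence stays within three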;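 further: channel opened by potassium depolarization with thallium stimulus after 20 min compound exposure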
# KCNK3 inh = human KCNK3 channel inhibition, primary screen | 340,000 tested, 0.84% active | B-score at 10 µM | CHO-KCNK3 thallium flux, FluxOR fluorescence; stronger effect = lower value | AID 602410 | O14649;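 active means B-score under library mean minus 4 SD, starting fluorescence ratio at most library mean plus 5 SD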;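 further: more negative B-score means stronger inhibition of thallium flux through KCNK3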
# Kir21 block = inhibitors of mouse Kir2.1 inward-rectifier potassium channel; HEK293-Kir2.1, FluxOR thallium flux fluorescence; stronger effect = lower value; P35561; 310,000 tested, 0.85% active; B-score at 10 µM; AID 1672;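 active means fluorescence ratio B-score at or below minus 3 SD of library scores, with starting-brightness B-score within 2 SD, cut at about -4.2 in these data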;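 further: channel flux triggered by added potassium and thallium sulfate stimulus; B-score of peak minus minimum fluorescence over baseline after thallium stimulus; more negative B-score means stronger Kir2.1 block with less thallium influx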
# Target sequence (P35561 whole entry, looked up): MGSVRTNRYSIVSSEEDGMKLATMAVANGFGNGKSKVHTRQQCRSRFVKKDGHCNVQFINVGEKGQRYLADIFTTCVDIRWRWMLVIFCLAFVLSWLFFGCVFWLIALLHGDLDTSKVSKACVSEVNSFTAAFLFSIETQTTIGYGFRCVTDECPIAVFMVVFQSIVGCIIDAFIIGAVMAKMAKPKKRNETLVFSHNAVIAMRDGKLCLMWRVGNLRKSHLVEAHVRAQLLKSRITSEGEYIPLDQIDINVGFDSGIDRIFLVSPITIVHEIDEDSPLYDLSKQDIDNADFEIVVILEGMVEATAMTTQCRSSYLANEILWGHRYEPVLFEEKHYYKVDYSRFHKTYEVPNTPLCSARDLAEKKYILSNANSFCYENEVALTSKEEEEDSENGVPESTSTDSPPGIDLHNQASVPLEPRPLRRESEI
# KCNQ1 act = potentiators or activators of human KCNQ1 potassium channel | P51787 | CHO-K1 KCNQ1, thallium flux FluxOR fluorescence; stronger effect = higher value | B-score at 10 µM | 310,000 tested, 0.35% active | AID 2648;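 active means fluorescence ratio B-score, a plate-corrected score, at least three library SD, with initial intensity B-score within 5 SD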
#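 System: Stable KCNQ1 CHO-K1 line | Incubation: 90 min dye loading and 20 min compound exposure, both at room temperature | Measure: Ratio B score | Medium: Assay buffer for compound exposure, DMSO matched across wells | Compound dosing: Single-concentration screen | Probe or stimulus: K+/Tl+ depolarizing stimulus | Measured by: Kinetic FluxOR fluorescence, 10 s baseline plus 110 s post-stimulus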
# hERG protect = shields human hERG channel from block by proarrhythmic agents; Q12809; CHO-hERG, FluxOR thallium flux, dofetilide IC70 present; activation (rescue from dofetilide block), less the hit threshold, % at 10 µM; 310,000 tested, 0.51% active; AID 1511;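 active means activation above the mean of controls blocked by dofetilide plus 5 SD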;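 further: thallium influx through hERG after potassium depolarization seen as dye fluorescence rise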
# Hits are given with their value; . = inactive; / = no result given. This is a sample that favours compounds with a hit; in the whole collection about 3.8% have one here.
SMILES,KCNK9 inh,KCNQ1 inh,KCNK3 inh,Kir21 block,KCNQ1 act,hERG protect
Cc1cc(Cl)cc(C)c1OCCOCCNCc1ccccc1,.,.,.,-12,.,.
Cc1ccc(C(=O)NCCN2C3=NC[C@@H](Cc4ccccc4)N3C[C@H]2Cc2ccc(O)cc2)cc1Br,.,.,.,-6.8,.,.
COC(=O)C1=C(C)N(Cc2ccccc2)C(=NCc2cccc(C(F)(F)F)c2)N[C@H]1c1cccc(F)c1,.,.,.,-5.6,.,.
O=C1/C(=C/c2cccc(F)c2)Oc2cc(O)ccc21,.,14,.,.,.,.
O=S(=O)(Nc1cccc2ccccc12)c1ccccc1,.,.,.,.,.,.
COc1ccc(NC(=O)CN(C)C(=O)c2cc(-c3ccc(Cl)cc3)nc3ccccc23)cc1,.,7,.,.,.,.
Cc1cccc(-c2cc3nc4c(c(N5CCOCC5)n3n2)CCCC4)c1,.,.,.,.,.,.
COc1ccccc1NC(=O)CSc1c2c(nc3ccccc13)CCC2,.,.,.,-10,.,.
CCS(=O)(=O)C1=NN2C(=N)/C(=C\c3ccc(OC(=O)c4ccco4)c(Br)c3)C(=O)N=C2S1,.,.,/,-6.1,.,.
Cc1cc(C(=O)OCC(=O)Nc2ccccc2C(F)(F)F)on1,/,/,.,/,/,/
CCOC(=O)c1ccccc1NC(=S)N1CCC(C)CC1,.,.,.,.,.,.
O=[N+]([O-])c1ccc(N/N=C/c2sc(N3CCOCC3)nc2-c2ccccc2)c(S(=O)(=O)Nc2ccc(Cl)cc2)c1,.,11,.,.,.,.
CCc1noc(C)c1C(=O)NC1CC(C)(C)Cc2c1cnn2-c1ccccc1 (stereo not drawn),.,.,.,.,.,.
N#C/C(=C\c1cccc(Oc2ccccc2)c1)C(=O)N1CCOCC1,.,.,.,-13,.,.
Oc1ccc2ccccc2c1C=Nc1ccccc1-c1nc2ccccc2[nH]1,.,9,.,.,.,.
O=C1c2ccccc2C(=O)N1CCC(c1ccc(F)cc1)c1ccco1 (stereo not drawn),.,.,.,-4.8,.,.
Cc1ccc(C(C)NC(=O)c2cccs2)cc1C (stereo not drawn),.,.,.,.,.,5.2
Cc1nc(N2CCCCC2)c2c(-c3cccs3)csc2n1,-7.3,.,.,.,.,.
CN1C(=O)/C(=C/c2ccc(O)c([N+](=O)[O-])c2)N(C)C1=S,.,.,.,.,.,.
CCCCCSc1nnc2c(n1)OC(C)N(C(C)=O)c1ccccc1-2 (stereo not drawn),.,.,-10,.,.,.
CC(=O)Oc1c(-c2ccco2)oc2ccccc2c1=O,.,.,.,.,8,.
CC(=O)Nc1ccc(NC(=O)c2c(-c3ccccc3)noc2C)cn1,.,.,.,.,.,.
O=S(=O)(NCc1csc(-c2cccs2)n1)c1cccs1,.,.,.,.,.,.
CN(C)c1ccc(C=C2SC(=S)NC2=O)cc1,/,/,.,/,/,/
CCOC(=O)C1=C(C)N(CC)C(=S)NC1c1ccc(Cl)cc1 (stereo not drawn),.,.,.,-7.1,.,.
SMILES,KCNK9 inh,KCNQ1 inh,KCNK3 inh,Kir21 block,KCNQ1 act,hERG protect
CCCNC(=O)N1CCCC(C(=O)c2cccc(Cl)c2)C1 (stereo not drawn),.,.,.,.,.,.
COc1cc(C)c(Cl)cc1S(=O)(=O)NCc1ccco1,.,.,.,.,.,.
Cc1cc(C)c(-c2csc(NC(=O)C3=NN(c4ccccc4)C(=O)CC3)n2)c(C)c1,.,.,.,.,.,.
O=C(CNC(=O)c1ccco1)NNC(=O)c1cccc(Cl)c1,/,/,.,/,/,/
O=C(O)c1ccccc1N/C=C\[N+](=O)[O-],.,.,.,.,.,.
O=[N+]([O-])c1cc(F)cc(F)c1Nc1cc(F)cc(F)c1,/,/,.,/,/,/
Cc1ccc(C(=O)NCC2CCCO2)cc1[N+](=O)[O-] (stereo not drawn),.,.,.,.,.,4.7
COCCNC(=O)Cn1cnc2sc(C)c(S(=O)(=O)N3CCC(C)CC3)c2c1=O,.,.,.,.,.,.
COc1ccc(CN(CCC(c2ccc(F)cc2)C2CCOC(C)(C)C2)C(=O)c2ccco2)cc1 (stereo not drawn),-11,.,.,.,.,.
COc1ccc(CNS(=O)(=O)NCc2ccc(C)cc2)cc1,.,.,.,.,.,.
Cc1c(OCC(=O)NC2CC(C)(C)NC(C)(C)C2)ccc2c1oc(=O)c1ccccc12,.,.,.,.,.,.
O=C(N/N=C/c1ccc(OC(F)F)cc1)C1=COCCO1,.,.,.,.,.,16.4
NC(=O)/C=C\c1cn(-c2ccccc2)nc1-c1ccc2c(c1)OCCO2,.,.,.,.,.,.
COCCn1c(SCc2nc3ccccc3c(=O)[nH]2)nc2ccccc2c1=O,.,.,.,.,.,.
O=C(Nc1cccc(Cl)c1)Nc1cccc(Cl)c1,.,.,.,.,.,.
COC(=O)c1cc(S(=O)(=O)N2CCCC(C)C2)cn1C (stereo not drawn),.,.,.,.,.,.
N#CC1=C(SCc2ccccc2)NC(=O)CC1c1ccc(O)cc1 (stereo not drawn),.,.,.,-4.4,.,.
O=[N+]([O-])c1cccc(-c2ccc(C(=S)N3CCOCC3)o2)c1,.,.,.,.,.,.
CC1(C)CC(=O)C(C(C2=C(O)CC(C)(C)CC2=O)c2ccc(Br)s2)C(=O)C1 (stereo not drawn),.,.,.,-7.4,.,.
Cc1cc(OCC(O)CNC(C)c2ccccc2)ccc1C(C)C (stereo not drawn),.,.,.,-10,.,.
COCCNC(=O)C(c1ccc(C)o1)N(Cc1ccc(OC)cc1)C(=O)Cn1nnc2ccccc21 (stereo not drawn),.,.,.,.,.,6.5
C[C@@H](C(O)c1ccccc1)N(C)C(=O)CCc1ccccc1 (stereo partly drawn),.,.,.,.,.,.
CCn1c(O)c(N=NC(=S)NCC2CCCO2)c2ccccc21 (stereo not drawn),.,.,.,.,.,6.3
FC(F)Sc1ccc(NC(=S)NC(c2ccccc2)c2ccccc2)cc1,.,11,.,.,.,.
COc1ccc(C[C@H]2CN3C(=NC[C@H]3Cc3ccccc3)N2CCNC(=O)c2ccc(C)c(Br)c2)cc1,.,7,.,-7.3,.,.
COc1ccc(C(=O)Nc2cc(C)nn2-c2ccc(C)cc2)cc1,.,.,.,.,.,.
CC(=O)N1c2ccccc2C(C)CC12CCCCC2 (stereo not drawn),.,.,.,-4.7,.,.
CCOC(=O)c1cccc(C2=CC(=O)C[C@H](c3ccc(OC)c(OC)c3)C2)c1,/,/,.,/,/,/
OCC[C@@H]1C[C@H](O)[C@@H](O)[C@@]2(CCCCO2)O1,.,.,.,.,.,.
